# FLuc stim CS = affects firefly luciferase, flagging false hits in luciferase stimulation screens. activation factor at 10 µM. 200,000 tested, under 10 active. ATPlite luciferase biochemical, luminescence, 10 min; 0 = ATP-free wells, 1 = DMSO control. P08659;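 active means luciferase activation factor, scaled between plate controls, of at least 2 with compound at 10 µM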
# Target sequence (P08659 whole entry, looked up): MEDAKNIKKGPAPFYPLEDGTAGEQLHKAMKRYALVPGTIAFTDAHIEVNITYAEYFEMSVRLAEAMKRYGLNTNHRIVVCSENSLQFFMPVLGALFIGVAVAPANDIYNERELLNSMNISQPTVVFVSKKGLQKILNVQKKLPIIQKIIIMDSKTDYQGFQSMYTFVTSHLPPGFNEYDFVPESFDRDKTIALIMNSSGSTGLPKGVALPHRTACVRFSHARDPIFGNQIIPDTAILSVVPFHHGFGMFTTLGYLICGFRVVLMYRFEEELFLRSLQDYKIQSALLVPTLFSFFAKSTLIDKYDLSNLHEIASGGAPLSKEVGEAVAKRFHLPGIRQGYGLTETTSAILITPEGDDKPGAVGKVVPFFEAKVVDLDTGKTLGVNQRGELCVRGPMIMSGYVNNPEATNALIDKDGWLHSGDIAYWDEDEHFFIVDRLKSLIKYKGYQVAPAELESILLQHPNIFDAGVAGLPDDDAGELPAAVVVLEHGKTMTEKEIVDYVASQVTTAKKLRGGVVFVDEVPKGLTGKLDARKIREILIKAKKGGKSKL
#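 Assay system: Luciferase/luciferin detection reagent, cell-free biochemical luciferase assay / Also added: ATP substrate / Schedule: 10 min at ambient temperature / Measured by: luminescence measurement of luciferase light output / Benchmarks: low control with PBS replacing ATP, high control enzyme plus ATP without compound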
# C8 TRAIL sens = sensitizes caspase-8 expressing cells to TRAIL. inhibition (viability loss, TRAIL sensitization), % at 10 µM. 1% of 360,000 active. AID 624354. NB7+C8 cells + TRAIL, ATPlite viability luminescence;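 active means compounds causing at least 50% loss of cell viability in the single-dose screen, relative to plate controls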
# PPC-1+TRAIL kill = kills PPC-1 cancer cells in the presence of TRAIL. PPC-1 cells + TRAIL, ATPLite viability luminescence. cell killing (% activity), % at 4 µM or 5 µM. 0.41% of 220,000 active. AID 1443;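 active means cell killing above 50% in the first pass at 4 µM, then a duplicate retest at 5 µM averaging 50% or more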;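 further: plate controls were cells with TRAIL plus DMSO for no effect and medium-only wells lacking cells for full effect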
# FLuc inhib CS = inhibits firefly luciferase, flagging false hits in luciferase inhibition screens; P08659; ATPLite firefly luciferase biochemical luminescence, 10 min; inhibition, % at 10 µM; 1.5% of 200,000 active; AID 1006;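 active means inhibition above about 50% when tested at 10 µM, limit read from the data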
# PPC-1 tox = PPC-1 cell cytotoxicity | shares compounds with PPC-1+TRAIL kill | PPC-1 viability, ATPlite luminescence, overnight | cytotoxicity, % at 5 µM | 50% of 1,200 active | AID 1447;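 active means reconfirmed compounds whose average cytotoxicity reaches 50% or more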;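 further: 0% = DMSO-treated cells and 100% = wells holding medium but no cells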
# An asterisk follows results filed as active; . = not tested or not shown. Hits are enriched below; roughly 1.6% of the tested compounds scored in any of these assays.
SMILES,FLuc stim CS,C8 TRAIL sens,PPC-1+TRAIL kill,FLuc inhib CS,PPC-1 tox
CCN(CC)CCCNc1nc2cc(OC)c(OC)cc2c2nc(-c3ccccc3)nn12,1,11,26,-4,22
CCCc1nnc(NC(=O)CSc2nc3ccccc3[nH]2)s1,1,-5,-8,1,.
CCOC(=O)[C@H]1[C@H]2COc3ccc(Cl)cc3[C@@H]2N2C(=O)c3cc(F)ccc3NC(=O)[C@@]12C,.,16,.,.,.
C=CCn1c(N)cc(=O)nc1SC(C)C(=O)Nc1cccc2ccccc12 (configuration not stated),1,-2,15,-4,4
CC(C)N1C(=O)CN(C2CCCCCC2)C(=O)C1c1ccccc1F (configuration not stated),1,-1,17,0,.
Cc1csc(NC(=O)c2cn3ccccc3n2)n1,0.1,85*,80*,94*,78*
CCNC(=O)N1CCNC(=O)C1CC(=O)OC (configuration not stated),1,1,1,4,9
Cc1csc(NC(=O)c2cc3c(s2)CCCCC3)n1,0.1,91*,85*,95*,82*
CC1CCc2nc(NC(=O)c3ccco3)sc2C1 (configuration not stated),0.1,84*,80*,93*,77*
CC1(C)CC(=O)c2sc(NC(=O)c3ccccc3)nc2C1,0.1,.,52*,88*,52*
COc1ccccc1N1C(N)=NC(N)=NC1(C)C,1.1,-1,19,-6,.
Cc1noc(C)c1COC(=O)CNC(=O)c1ccc(Cl)cc1,1,6,20,-3,.
Cn1c(C(=O)Nc2ccc3c(c2)OCCO3)cc2sccc21,0.2,56*,42,81*,40
O=C(Nc1cccnc1Cl)c1ccc2c(Cl)c3c(nc2c1)CCC3,0.1,76*,63*,91*,65*
COc1cc(O)cc(/C=C/c2ccccc2)c1,.,21,.,.,.
COc1ccc2sc(NC(=O)c3ccco3)nc2c1,0.1,68*,53*,88*,59*
CCc1cccc(OCC(=O)Nc2ccc(S(=O)(=O)Nc3ccccn3)cc2)c1,1.1,-1,6,-6,8
CN(C)S(=O)(=O)c1ccc(C(=O)Nc2cccc(C(=O)O)c2)cc1,1,2,6,2,-7
CCC(=O)Nc1cc2nn(-c3ccc(C)cc3)nc2cc1C,0.3,65*,59*,66*,55*
COc1cccc2nc3cc(C)c(C)cc3nc12,.,68*,70*,.,68*
CCC(C(=O)NCC1CCCO1)N(Cc1ccccc1)C(=O)CNS(=O)(=O)c1ccccc1 (configuration not stated),.,8,.,.,.
NC(=O)c1ccccc1N/C=C/C(=O)c1ccc(F)cc1,0.1,71*,63*,90*,58*
Cc1cc(-n2[nH]c(C)c(C)c2=O)nc(-c2ccccc2O)n1,1.1,13,12,-6,8
Cc1cc(N(C)C)ccc1N=Nc1ccc2ncccc2c1,.,39,15,.,.
COc1ccc(OCc2cc(C(=O)N3CCCN(C(C)=O)CC3)no2)c(Cl)c1,.,-5,.,.,.
SMILES,FLuc stim CS,C8 TRAIL sens,PPC-1+TRAIL kill,FLuc inhib CS,PPC-1 tox
COc1ccccc1-c1oc2ccccc2c1C#CC1(O)CCCCC1,.,-1,.,.,.
CN1CCN(c2nc3ccccn3c(=O)c2C=C(C#N)C#N)CC1,.,-6,.,.,.
COc1ccc(/C=N/Nc2nncc3ccccc23)cc1,0,91*,95*,97*,95*
CN1CCN(CCCNC(=O)c2nnc(Cc3c(F)cccc3Cl)o2)CC1,1,3,7,-2,16
O=C(CSc1nnc(NC(=O)c2ccc3c(c2)OCO3)s1)NCc1ccco1,0.1,82*,80*,91*,80*
C/C(=N/OCC(=O)Nc1ccc(C)cc1C)c1cccs1,1.1,3,-12,-7,2
CCN(C(=O)c1ccco1)c1nnc(-c2ccc(OC)cc2)s1,0.1,69*,68*,85*,70*
c1ccc(COc2ccc(OCCn3cncn3)cc2)cc1,0.8,-1,9,17,11
O=C(COc1ccccc1[N+](=O)[O-])N/N=C/C=C/c1ccco1,1,5,6,-1,.
COc1ccc(-n2cnnc2SCC(=O)c2cc(C)n(Cc3cccs3)c2C)cc1,1,9,3,-2,2
O=C(N/N=C/c1ccc2ncccc2c1)c1ccco1,0.1,80*,68*,92*,70*
O=C(/C=C/Nc1ccccc1Br)c1ccccn1,0,93*,92*,97*,93*
CCOc1ccc(OCCSc2nc3ccccc3[nH]2)cc1,1,2,24,-2,.
C=CCNC(=S)N/N=C(\C)c1ccccn1,1,-7,33,-1,41
CC1CCCCN1C(=O)CSc1nnc(-c2ccco2)n1C (configuration not stated),.,8,.,.,.
Oc1ccc(/C=N\Nc2nncc(-c3ccccc3)n2)cc1,.,18,21,.,.
CCOc1ccc(C(=O)Nc2ccccc2C(=O)O)cc1,0.1,75*,62*,93*,62*
CCC(=O)Nc1cc2nn(-c3ccc(OC)cc3)nc2cc1C,0.3,59*,58*,69*,49
COc1cc(OC)cc(-c2noc(-c3csc([C@H]4C[C@H](O)[C@@H](CO)O4)n3)n2)c1,.,22,.,.,.
Cc1nn(C)c(C(=O)N2CCOCC2)c1Cl,0.9,-2,24,5,.
CCOc1ccccc1C(=O)Nc1cccc(-c2ccc(N3CCOCC3)nn2)c1,.,48,.,.,.
COc1ccc(Cl)cc1NC(=O)N1CCN(S(C)(=O)=O)CC1,1,10,5,-4,-9
O=C(Nc1cc2ccccc2oc1=O)c1ccccc1,0.3,55*,48,67*,.
Cc1ccc(O)c(C2=Nc3ccccc3N=C(c3cccs3)C2)c1,1.1,-8,14,-6,.
COC(=O)[C@@H]1C[C@@]2(O)[C@H](O)[C@H](O)[C@H](O)C[C@H]2N1CC1CC1,.,-3,8,.,.
SMILES,FLuc stim CS,C8 TRAIL sens,PPC-1+TRAIL kill,FLuc inhib CS,PPC-1 tox
Fc1ccc(-n2c(-c3ccc4ccccc4n3)n[nH]c2=S)cc1,1.1,-7,.,-11,.
O=C(OCn1ncc(Cl)c(Cl)c1=O)c1cccc(C(F)(F)F)c1,1,94*,33,-1,.
COc1ccccc1-c1nnc(NC(=O)C(C)Sc2nncn2C)s1 (configuration not stated),0.7,6,1,32,.
O=C(N/N=C/c1ccccn1)c1ccncc1,.,-11,.,.,.
CC1(C(=O)NCc2ccccc2)CN(S(C)(=O)=O)CC(=O)N1CCc1ccccc1 (configuration not stated),.,-6,.,.,.
CCN(CC)c1ccc2cc(-c3nc4ccccc4[nH]3)c(=O)oc2c1,0,95*,96*,96*,95*
CCCCOc1ccc(-c2cc(C(=O)NNC(=S)NCC)c3ccccc3n2)cc1,0.1,87*,90*,94*,90*
CCn1c(-c2ccco2)nc2ccccc21,0.8,9,19,23,19
Cc1ccc(-n2[nH]c(=O)c(-c3ccccn3)c2C)cc1,0.2,61*,46,79*,51*
CCCCN1C(=O)/C(=C/C=C2\Oc3ccccc3N2CC)SC1=S,1,-1,-6,0,.
CC(C)CO/C(=N/S(=O)(=O)c1ccccc1)c1ccccc1,1.1,-2,-13,-10,11

# Bioassay records deposited in PubChem by Sanford-Burnham Center for Chemical Genomics.
